In ChEMBL document CHEMBL3758168, “Hybrid triazoles: Design and synthesis as potential dual inhibitor of growth and efflux inhibition in tuberculosis” (Eur J Med Chem, 2016):

Key:
[1] = Ratio of compound IC50 to thioridazine IC50 for human MDM; assay type: ADME; settings: read-out: Ratio IC50
[2] = tested on: Mycobacterium tuberculosis; experiment: Antibacterial activity against Mycobacterium tuberculosis H37Rv ATCC 27294T assessed as isoniazid MIC at 32 ug/ml after 7 days by microdilution checkerboard assay; assay type: functional; settings: 168 h
Method in brief: (§1)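 Two-dimensional checkerboard in H37Rv at 10^5 CFU/ml in MB7H9/OADC. Partner drug (amikacin, EtBr, isoniazid, ofloxacin or rifampin) two-fold serially diluted across columns 3-11. Test compound two-fold serially diluted down rows 2-6. Plates incubated 7 days at 37 °C, then MTT added overnight. […] Run in triplicate.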

[3] = tested on: Mycobacterium tuberculosis; experiment: Antibacterial activity against Mycobacterium tuberculosis H37Rv ATCC 27294T assessed as ethidium bromide MIC at 2 ug/ml after 7 days by microdilution checkerboard assay; assay type: functional; settings: 168 h; method in brief: as §1
[4] = tested on: Mycobacterium tuberculosis; experiment: Antibacterial activity against Mycobacterium tuberculosis H37Rv ATCC 27294T assessed as ethidium bromide MIC at 4 ug/ml after 7 days by microdilution checkerboard assay; assay type: functional; settings: 168 h; method in brief: as §1
[5] = tested on: Mycobacterium tuberculosis; experiment: Antibacterial activity against Mycobacterium tuberculosis H37Rv ATCC 27294T assessed as ethidium bromide MIC at 8 ug/ml after 7 days by microdilution checkerboard assay; assay type: functional; settings: 168 h; method in brief: as §1
[6] = tested on: Mycobacterium tuberculosis; experiment: Antibacterial activity against Mycobacterium tuberculosis H37Rv ATCC 27294T assessed as amikacin MIC at 128 ug/ml after 7 days by microdilution checkerboard assay; assay type: functional; settings: 168 h; method in brief: as §1
[7] = tested on: Mycobacterium tuberculosis; experiment: Antibacterial activity against Mycobacterium tuberculosis H37Rv ATCC 27294T assessed as amikacin MIC at 32 ug/ml after 7 days by microdilution checkerboard assay; assay type: functional; settings: 168 h; method in brief: as §1
[8] = tested on: Mycobacterium tuberculosis; experiment: Modulation factor, ratio of ofloxacin MIC to compound MIC for Mycobacterium tuberculosis H37Rv ATCC 27294T at 128 ug/ml in presence of ofloxacin; assay type: functional
[9] = tested on: Mycobacterium tuberculosis; experiment: Modulation factor, ratio of ethidium bromide MIC to compound MIC for Mycobacterium tuberculosis H37Rv ATCC 27294T at 128 ug/ml in presence of ethidium bromide; assay type: functional
[10] = tested on: Mycobacterium tuberculosis; experiment: Antibacterial activity against Mycobacterium tuberculosis H37Rv ATCC 27294T assessed as isoniazid MIC at 8 ug/ml after 7 days by microdilution checkerboard assay; assay type: functional; settings: 168 h; method in brief: as §1
[11] = tested on: Mycobacterium tuberculosis; experiment: Antibacterial activity against Mycobacterium tuberculosis H37Rv ATCC 27294T assessed as amikacin MIC at 16 ug/ml after 7 days by microdilution checkerboard assay; assay type: functional; settings: 168 h; method in brief: as §1
[12] = tested on: Mycobacterium tuberculosis; experiment: Antibacterial activity against Mycobacterium tuberculosis H37Rv ATCC 27294T assessed as rifampin MIC at 64 ug/ml after 7 days by microdilution checkerboard assay; assay type: functional; settings: 168 h
Method in brief: (§2)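 M. tuberculosis H37Rv grown in MB7H9 + 10% OADC at 37 °C to OD600 0.8; plates inoculated at 10^5 CFU/ml. Rifampicin two-fold serially diluted across columns, test compound two-fold diluted down rows (two-dimensional checkerboard). Sealed, 37 °C for seven days, then MTT added and incubated overnight. MIC read as no colour change. Triplicate.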

[13] = tested on: Mycobacterium tuberculosis; experiment: Antibacterial activity against Mycobacterium tuberculosis H37Rv ATCC 27294T assessed as rifampin MIC at 8 ug/ml after 7 days by microdilution checkerboard assay; assay type: functional; settings: 168 h; method in brief: as §2
[14] = tested on: Mycobacterium tuberculosis; experiment: Antibacterial activity against Mycobacterium tuberculosis H37Rv ATCC 27294T assessed as rifampin MIC at 16 ug/ml after 7 days by microdilution checkerboard assay; assay type: functional; settings: 168 h; method in brief: as §2
[15] = tested on: Mycobacterium tuberculosis; experiment: Modulation factor, ratio of refampin MIC to compound MIC for Mycobacterium tuberculosis H37Rv ATCC 27294T at 128 ug/ml in presence of refampin; assay type: functional

CCCSc1nnc(COc2ccccc2C2=NOC(c3ccc(Cl)cc3Cl)C2)n1NC(=O)CCl (stereo not given)
selectivity ratio [1]: 3 | MIC [2]: 0.1 µg/mL | MIC [3]: 12.5 µg/mL | MIC [4]: 12.5 µg/mL | MIC [5]: 12.5 µg/mL | MIC [6]: 0.125 µg/mL | MIC [7]: 1 µg/mL | Ratio [8]: 32 | Ratio [9]: 32 | MIC [10]: 0.1 µg/mL | MIC [11]: 1 µg/mL | MIC [12]: 0.25 µg/mL | MIC [13]: 0.5 µg/mL | MIC [14]: 0.5 µg/mL | Ratio [15]: 64
